Screening data as filed in PubChem.
Hits are enriched below; roughly 4.1% of the tested compounds scored in any of these assays.
Apaf1 inhib = inhibitors of human Apaf-1 apoptosome, primary screen, biochemical, DEVD-Rh110 fluorescence, uHTS. Apoptotic protease-activating factor 1 (Homo sapiens), O14727. reconstituted apoptosome caspase-3 activity. inhibition, % at 20 µM. hit rate 0.71% among 330,000. AID 489030, 2010; active means inhibition of at least 40% at 20 µM;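 further: plate controls were DMSO wells for no effect and DEVD-CHO caspase inhibitor wells for full effect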
Target sequence (O14727 whole entry, looked up): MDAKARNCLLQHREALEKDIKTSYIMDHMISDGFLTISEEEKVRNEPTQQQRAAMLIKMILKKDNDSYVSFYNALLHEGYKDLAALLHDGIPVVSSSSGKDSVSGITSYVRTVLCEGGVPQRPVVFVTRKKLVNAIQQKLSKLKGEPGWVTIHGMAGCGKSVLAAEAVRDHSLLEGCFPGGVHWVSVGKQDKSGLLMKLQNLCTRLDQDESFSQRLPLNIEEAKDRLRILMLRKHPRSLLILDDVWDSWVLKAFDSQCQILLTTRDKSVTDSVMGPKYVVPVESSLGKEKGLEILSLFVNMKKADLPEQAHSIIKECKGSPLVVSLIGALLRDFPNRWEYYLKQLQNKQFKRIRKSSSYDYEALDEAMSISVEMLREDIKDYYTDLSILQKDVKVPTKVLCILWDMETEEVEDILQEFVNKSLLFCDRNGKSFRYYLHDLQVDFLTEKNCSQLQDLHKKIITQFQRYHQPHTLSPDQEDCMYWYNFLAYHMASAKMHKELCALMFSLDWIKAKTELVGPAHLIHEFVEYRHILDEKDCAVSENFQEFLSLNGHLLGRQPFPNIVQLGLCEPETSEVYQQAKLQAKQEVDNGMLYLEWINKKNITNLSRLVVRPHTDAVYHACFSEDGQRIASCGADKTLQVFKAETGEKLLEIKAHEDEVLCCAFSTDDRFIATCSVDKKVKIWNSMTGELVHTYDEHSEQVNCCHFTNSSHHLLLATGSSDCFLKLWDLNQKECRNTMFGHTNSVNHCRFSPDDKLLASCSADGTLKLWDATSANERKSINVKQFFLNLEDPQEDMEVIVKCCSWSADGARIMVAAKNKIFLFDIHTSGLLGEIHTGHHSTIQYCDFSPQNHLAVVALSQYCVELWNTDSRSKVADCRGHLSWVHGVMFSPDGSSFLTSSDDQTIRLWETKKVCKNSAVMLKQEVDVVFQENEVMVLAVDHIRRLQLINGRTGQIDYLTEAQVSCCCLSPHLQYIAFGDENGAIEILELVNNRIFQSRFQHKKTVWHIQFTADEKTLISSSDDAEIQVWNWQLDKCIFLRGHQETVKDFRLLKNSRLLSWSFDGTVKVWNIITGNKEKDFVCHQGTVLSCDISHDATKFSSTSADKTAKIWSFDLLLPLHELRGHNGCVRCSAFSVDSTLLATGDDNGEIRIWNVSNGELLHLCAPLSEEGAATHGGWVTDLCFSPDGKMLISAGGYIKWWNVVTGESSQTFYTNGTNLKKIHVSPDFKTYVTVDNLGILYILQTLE
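Material: reconstituted apoptosome with Apaf-1, cytochrome c, caspase-9, procaspase-3, dATP; medium: pH 7.5 Hepes buffer with CHAPS, BSA, DTT; also added: cytochrome c and DEVD-Rh110 substrate; timing: 30 min plus 50 min, RT; signal: Rh110 fluorescence intensity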
Mdm2-MdmX inh = inhibitors of human Mdm2-MdmX association, primary screen, cell-based, luminescence, split luciferase, SaOS-2, uHTS; Protein Mdm4 (Homo sapiens) + E3 ubiquitin-protein ligase Mdm2 (Homo sapiens), …; SaOS-2 split-luciferase Mdm2/MdmX complementation; inhibition, % at 8 µM; hit rate 3% among 330,000;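 active means inhibition of at least 50% at 8 µM in the primary screen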
XBP1 UPR activ = activators of adaptive XBP1 UPR arm, primary screen, cell-based, CHO-XBP1 luciferase reporter, luminescence, uHTS; IRE1-XBP1 UPR activation; percent of tunicamycin response, DMSO as zero; activation, % at 20 µM; AID 463104, 2010; hit rate 0.33% among 330,000;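 active means versus positive control, 20 µM dose yields 30% or more activation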;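 further: 100% = tunicamycin at 10 µg/mL and 0% = DMSO only wells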
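Assay system: CHO-XBP1 luciferase reporter cells; Schedule: 6 h treatment, 37 °C; Detection: glow luminescence from Steady-Glo reagent; Benchmarks: high control tunicamycin 10 µg/mL final, low control DMSO vehicle only.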
CHOP UPR activ = activators of apoptotic CHOP UPR arm, primary screen, cell-based, CHO-CHOP luciferase reporter, luminescence, uHTS | UPR activation; percent of tunicamycin response over DMSO baseline | activation, % at 10 µM | hit rate 0.34% among 330,000 | AID 449763, 2010;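 active means at 10 µM dose, activation of 40% or more, normalized to positive control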;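 further: 100% = tunicamycin at 10 µg/mL and 0% = DMSO alone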
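System: CHO-CHOP luciferase reporter cell line | Buffer or medium: F12 medium containing 10% fetal bovine serum | Doses: One dose, 10 µM in 0.5% DMSO | Times: 6 h compound exposure at 37 °C after overnight seeding | Signal: Luciferase luminescence | Read-out: % activation vs tunicamycin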
UBC13 polyUb = UBC13 polyubiquitin chain formation inhibitors, primary screen, biochemical, TR-FRET, uHTS; inhibition, % at 20 µM; hit rate 0.47% among 330,000; Ubiquitin-conjugating enzyme E2 N (Homo sapiens), P61088; in the data active means inhibition above about 45%, passing the limit was not always enough
Mdm2-MdmX conf = Mdm2-MdmX complex disruptors, retested hits, confirmation, luminescence, single concentration; shares compounds with Mdm2-MdmX inh; Mdm2-MdmX binding, luminescent assay; inhibition, % at 8 µM; hit rate 55% among 10,000; in the data active means inhibition above about 40%
Full FLuc ctr = full-length luciferase signal inhibition, confirmation, counter-screen for Mdm2/MdmX interaction inhibitor project, cell-based, single concentration, SaOS-2; shares compounds with Mdm2-MdmX inh; SaOS-2 full-length luciferase counterscreen, luminescence; inhibition, % at 8 µM; hit rate 77% among 6,200; AID 504607, 2011;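 active means mean inhibition at 8 µM reaching about 37%, which flags the compound as non-specific, limit read from the data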;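 further: p53-null SaOS-2 cells with luciferase driven by a doxycycline-inducible promoter; compound on cells about two nights before reading with doxycycline added after day one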
Numbers without * were called inactive.

`COc1ccc(NC(=O)CSc2ccc3nnc(CCNC(=O)c4ccccc4)n3n2)cc1OC` gave Apaf1 inhib -7, Mdm2-MdmX inh -1, XBP1 UPR activ -3, CHOP UPR activ 2 and UBC13 polyUb -3.
`Cc1ccc(C(NC(=O)C2CCCCC2)c2c(O)ccc3ccccc23)cc1` (stereo unspecified) gave Apaf1 inhib 15, Mdm2-MdmX inh 80*, XBP1 UPR activ -5, CHOP UPR activ -2, UBC13 polyUb -1, Mdm2-MdmX conf 61* and Full FLuc ctr 49*.
CCCNc1nc2ccccc2n2c(C)nnc12 was read as Apaf1 inhib 7, Mdm2-MdmX inh 58*, XBP1 UPR activ 10, CHOP UPR activ -1, UBC13 polyUb -3 and Mdm2-MdmX conf 33.
`O=C(COC(=O)C12CC3CC(CC(C3)C1)C2)Nc1nc2c(F)c(F)c(F)cc2s1` gave Apaf1 inhib 27, Mdm2-MdmX inh 58*, XBP1 UPR activ -4, CHOP UPR activ 0, UBC13 polyUb -2 and Mdm2-MdmX conf 14.
CCCCN(C(=O)CCC(=O)Nc1cc(C)on1)C(C(=O)NC1CCCC1)c1ccccc1C (stereo unspecified) was read as Apaf1 inhib 15, Mdm2-MdmX inh 8, XBP1 UPR activ -5, CHOP UPR activ 0 and UBC13 polyUb 2.
For CC[C@]1(C(=O)OC)[C@H]2C(=O)N(C)C(=O)[C@H]2[C@H]2CN=C(SCc3ccc(C#N)cc3)N21 the results were Apaf1 inhib 17, Mdm2-MdmX inh 1, XBP1 UPR activ 1 and CHOP UPR activ 1.
Screening COC1(OC)C(/C=C/c2ccc(C)cc2)C(C#N)(C#N)C1(OC)OC (stereo unspecified) returned Apaf1 inhib 11, Mdm2-MdmX inh 85*, XBP1 UPR activ -1, CHOP UPR activ 0, UBC13 polyUb 7, Mdm2-MdmX conf 43* and Full FLuc ctr 35.
`COc1ccccc1/C=C/CN1CCCC(CCC(=O)NCc2ccccc2F)C1` (stereo unspecified) gave Apaf1 inhib -5, Mdm2-MdmX inh 11, XBP1 UPR activ 0, CHOP UPR activ 2 and UBC13 polyUb -4.
Screening COc1ccc(OC)c(/C=N/NC(=O)Cc2nc3ccccc3[nH]2)c1 returned Apaf1 inhib 17, Mdm2-MdmX inh 2, XBP1 UPR activ 1, CHOP UPR activ -1 and UBC13 polyUb 6.
Screening COc1ccc(Oc2c(C=O)c3ccccc3n2C)cc1 returned Apaf1 inhib 4, Mdm2-MdmX inh 32, XBP1 UPR activ 4, CHOP UPR activ 0 and UBC13 polyUb 15.
For CCN(CC)c1ccc(/C=N\NC(=O)c2cccc3cc[nH]c23)cc1 the results were Apaf1 inhib 7, Mdm2-MdmX inh 50*, XBP1 UPR activ 20, CHOP UPR activ 8, UBC13 polyUb -2 and Mdm2-MdmX conf 39.
`Oc1c(CN2CCCCC2)cc(COCc2ccccc2)c2cccnc12` gave Apaf1 inhib 3, Mdm2-MdmX inh 52*, XBP1 UPR activ 21, CHOP UPR activ -1, UBC13 polyUb 7, Mdm2-MdmX conf 49* and Full FLuc ctr 44*.
For CC1(C)c2[nH]c3ccccc3c2C[C@@H]2C(=O)N(Cc3ccccc3)C(=O)N21 the results were Apaf1 inhib 17, Mdm2-MdmX inh -21, XBP1 UPR activ -1, CHOP UPR activ 1 and UBC13 polyUb 9.
Screening COc1ccc(OC)c(C2C3=C(COC3=O)Nc3cc4c(cc32)OCO4)c1 (stereo unspecified) returned Apaf1 inhib 15, Mdm2-MdmX inh 55*, XBP1 UPR activ 26, CHOP UPR activ -2, UBC13 polyUb 14, Mdm2-MdmX conf 68* and Full FLuc ctr 125*.
`Cc1cc(C(=O)CCC(=O)NCc2ccccc2F)c(C)s1` gave Apaf1 inhib 10, Mdm2-MdmX inh 13, XBP1 UPR activ 4, CHOP UPR activ 0 and UBC13 polyUb -8.
`CC(=O)NC(c1ccc(C(C)C)cc1)c1c(O)ccc2ccccc12` (stereo unspecified) gave Apaf1 inhib 11, Mdm2-MdmX inh -5, XBP1 UPR activ -3, CHOP UPR activ -1 and UBC13 polyUb 2.
For CCOC(=O)c1c(-c2ccccc2)oc2ccc(O)c(CN(C)C)c12 the results were Apaf1 inhib 7, Mdm2-MdmX inh 55*, XBP1 UPR activ 0, CHOP UPR activ -1, UBC13 polyUb 12 and Mdm2-MdmX conf 23.
For O=C1CC(N2CCSCC2)C(=O)N1CCc1ccccc1 (stereo unspecified) the results were Apaf1 inhib 10, Mdm2-MdmX inh 8, XBP1 UPR activ -2, CHOP UPR activ 1 and UBC13 polyUb 0.
`Cc1ccccc1-c1cc(C(=O)Nc2nc3c(s2)CCCC3)c2ccccc2n1` gave Apaf1 inhib 4, Mdm2-MdmX inh 62*, XBP1 UPR activ -1, CHOP UPR activ -1, UBC13 polyUb -4, Mdm2-MdmX conf 48* and Full FLuc ctr 35.
O=C(NC1CC1)C1CCN(C2CCN(C(=O)c3ccc4cccc(F)c4n3)CC2)CC1 was read as Apaf1 inhib -15, Mdm2-MdmX inh 15, XBP1 UPR activ -1, CHOP UPR activ 0 and UBC13 polyUb -15.
Screening S=c1nc(-c2ccccc2)[nH]c2ccc(Br)cc12 returned Apaf1 inhib 3, Mdm2-MdmX inh -13, XBP1 UPR activ 5, CHOP UPR activ 1 and UBC13 polyUb 12.
`CCn1c(-c2ccc(C)cc2)nn(CC(=O)NCCc2ccccc2)c1=S` gave Apaf1 inhib -3, Mdm2-MdmX inh 51*, XBP1 UPR activ 1, CHOP UPR activ 2, UBC13 polyUb -8, Mdm2-MdmX conf 55* and Full FLuc ctr 31.
Screening O=C(Nc1ccc(N2CCOCC2)cc1)c1ccc2nc(-c3ccco3)c(-c3ccco3)nc2c1 returned Apaf1 inhib 15, Mdm2-MdmX inh -2, XBP1 UPR activ 19, CHOP UPR activ 6 and UBC13 polyUb -14.
Cc1nnc(-c2ccc(N3CCOCC3)c([N+](=O)[O-])c2)o1 was read as Apaf1 inhib 3, Mdm2-MdmX inh 4, XBP1 UPR activ -3, CHOP UPR activ -1 and UBC13 polyUb -35.
